{"source": "ChEMBL document CHEMBL1926580", "about": "“Identification and development of 2,5-disubstituted oxadiazole as potential candidate for treatment of XDR and MDR tuberculosis” (2012)", "key": {"[1]": {"test_system": "Mycobacterium tuberculosis", "assay": "Antitubercular activity against Mycobacterium tuberculosis H37Rv ATCC 27294 assessed as intracellular ATP level after 5 days by luminescence assay", "format": "functional", "summary_of_the_method": "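Growth inhibition of M. tuberculosis H37Rv reported as MIC50. Compounds were dissolved in 90% DMSO (stock), twofold serially diluted in duplicate to 10 concentrations, and spotted into 384-well plates. Assays were run at least twice.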"}, "HepG2": {"test_system": "HepG2", "assay": "Cytotoxicity against human HepG2 cells after 5 days", "format": "functional", "conditions": "HepG2, 120 h", "summary_of_the_method": "(§1)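 HepG2 and BHK21 cells were seeded, incubated 24 h at 37 °C, then exposed to twofold serial dilutions of compound. The value is CC50 (50% cytotoxic concentration), from at least two independent assays.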"}, "BHK-21": {"test_system": "BHK-21", "assay": "Cytotoxicity against hamster BHK21 cells after 5 days", "format": "functional", "conditions": "Mesocricetus auratus, BHK-21, 120 h", "summary_of_the_method": "as §1"}, "[2]": {"test_system": "Mycobacterium tuberculosis", "assay": "Antimycobacterial activity against Mycobacterium tuberculosis TN1082 assessed as intracellular ATP level after 5 days by luminescence assay", "format": "functional", "conditions": "TN1082, 120 h"}, "[3]": {"test_system": "Mycobacterium tuberculosis", "assay": "Antimycobacterial activity against Mycobacterium tuberculosis AH9584 assessed as intracellular ATP level after 5 days by luminescence assay", "format": "functional", "conditions": "AH9584, 120 h"}, "[4]": {"test_system": "Mycobacterium tuberculosis", "assay": "Antimycobacterial activity against Mycobacterium tuberculosis TN913 assessed as intracellular ATP level after 5 days by luminescence assay", "format": "functional", "conditions": "TN913, 120 h"}, "[5]": {"test_system": "Mycobacterium tuberculosis", "assay": "Antimycobacterial activity against clinical isolate Mycobacterium tuberculosis TN994 assessed as intracellular ATP level after 5 days by luminescence assay", "format": "functional", "conditions": "TN994, 120 h"}, "[6]": {"test_system": "Mycobacterium tuberculosis", "assay": "Antimycobacterial activity against Mycobacterium tuberculosis E8133 assessed as intracellular ATP level after 5 days by luminescence assay", "conditions": "E8133, 120 h"}, "[7]": {"test_system": "Mycobacterium tuberculosis", "assay": "Antimycobacterial activity against Mycobacterium tuberculosis TN2351 assessed as intracellular ATP level after 5 days by luminescence assay", "format": "functional", "conditions": "TN2351, 120 h"}, "[8]": {"test_system": "Mycobacterium tuberculosis", "assay": "Antimycobacterial activity against Mycobacterium tuberculosis TN1008 assessed as intracellular ATP level after 5 days by luminescence assay", "format": "functional", "conditions": "TN1008, 120 h"}, "[9]": {"test_system": "Mycobacterium tuberculosis", "assay": "Antimycobacterial activity against Mycobacterium tuberculosis TN1040 assessed as intracellular ATP level after 5 days by luminescence assay", "format": "functional", "conditions": "TN1040, 120 h"}, "[10]": {"test_system": "Mycobacterium tuberculosis", "assay": "Antimycobacterial activity against Mycobacterium tuberculosis TN3979 assessed as intracellular ATP level after 5 days by luminescence assay", "format": "functional", "conditions": "TN3979, 120 h"}, "[11]": {"test_system": "Mycobacterium tuberculosis", "assay": "Antimycobacterial activity against Mycobacterium tuberculosis TN1051 assessed as intracellular ATP level after 5 days by luminescence assay", "format": "functional", "conditions": "TN1051, 120 h"}, "[12]": {"test_system": "Mycobacterium tuberculosis", "assay": "Antimycobacterial activity against Mycobacterium tuberculosis TN1037 assessed as intracellular ATP level after 5 days by luminescence assay", "format": "functional", "conditions": "TN1037, 120 h"}, "[13]": {"test_system": "Mycobacterium tuberculosis", "assay": "Antimycobacterial activity against Mycobacterium tuberculosis TN2524 assessed as intracellular ATP level after 5 days by luminescence assay", "format": "functional", "conditions": "TN2524, 120 h"}, "[14]": {"test_system": "Mycobacterium tuberculosis", "assay": "Antimycobacterial activity against Mycobacterium tuberculosis BE11677 assessed as intracellular ATP level after 5 days by luminescence assay", "format": "functional", "conditions": "BE11677, 120 h"}, "[15]": {"test_system": "Mycobacterium tuberculosis", "assay": "Antimycobacterial activity against Mycobacterium tuberculosis TN3183 assessed as intracellular ATP level after 5 days by luminescence assay", "format": "functional", "conditions": "TN3183, 120 h"}, "[16]": {"test_system": "Mycobacterium tuberculosis", "assay": "Antimycobacterial activity against Mycobacterium tuberculosis W4 assessed as intracellular ATP level after 5 days by luminescence assay", "format": "functional", "conditions": "W4, 120 h"}, "[17]": {"test_system": "Mycobacterium tuberculosis", "assay": "Antimycobacterial activity against clinical isolate of Mycobacterium tuberculosis TN675 assessed as intracellular ATP level after 5 days by luminescence assay", "format": "functional", "conditions": "TN675, 120 h"}, "[18]": {"test_system": "Mycobacterium tuberculosis", "assay": "Antimycobacterial activity against Mycobacterium tuberculosis TN4259 assessed as intracellular ATP level after 5 days by luminescence assay", "format": "functional", "conditions": "TN4259, 120 h"}, "[19]": {"conditions": "Mycobacterium tuberculosis, H37Rv ATCC 27294, 120 h"}}}
{"smiles": "ClCCCSc1nnc(Cc2ccc(Cl)cc2Cl)o1", "values": [{"measurement": "MBC90", "setting": "[1]", "result": 5, "unit": "µM"}, {"measurement": "MIC50", "setting": "[1]; [19]", "result": 1.42, "unit": "µM"}, {"measurement": "CC50", "setting": "HepG2", "result": "> 50", "unit": "µM"}, {"measurement": "CC50", "setting": "BHK-21", "result": "> 50", "unit": "µM"}]}
{"smiles": "O=[N+]([O-])c1cccc(Cc2nnc(SCCCCl)o2)c1", "values": [{"measurement": "MIC50", "setting": "[1]; [19]", "result": 7.48, "unit": "µM"}, {"measurement": "CC50", "setting": "HepG2", "result": "> 50", "unit": "µM"}, {"measurement": "CC50", "setting": "BHK-21", "result": "> 50", "unit": "µM"}]}
{"smiles": "CCCSc1nnc(COc2ccc(Cl)cc2Cl)o1", "values": [{"measurement": "MBC90", "setting": "[1]", "result": 2.5, "unit": "µM"}, {"measurement": "MIC50", "setting": "[1]; [19]", "result": 0.63, "unit": "µM"}, {"measurement": "CC50", "setting": "HepG2", "result": 19.3, "unit": "µM"}, {"measurement": "CC50", "setting": "BHK-21", "result": 13.8, "unit": "µM"}]}
{"smiles": "NNC(=O)c1ccncc1", "note": "[ISONIAZID]", "values": [{"measurement": "MIC", "setting": "[1]; [19]", "result": 0.03, "unit": "µg/mL"}, {"measurement": "MIC50", "setting": "[1]; [19]", "result": 0.03, "unit": "µM"}, {"measurement": "MIC", "setting": "[2]", "result": 0.03, "unit": "µg/mL"}, {"measurement": "MIC", "setting": "[3]", "result": 0.19, "unit": "µg/mL"}, {"measurement": "MIC", "setting": "[4]", "result": 0.03, "unit": "µg/mL"}, {"measurement": "MIC", "setting": "[5]", "result": 0.03, "unit": "µg/mL"}, {"measurement": "MIC", "setting": "[6]", "result": 0.08, "unit": "µg/mL"}, {"measurement": "MIC", "setting": "[7]", "result": 0.06, "unit": "µg/mL"}, {"measurement": "MIC", "setting": "[8]", "result": 0.06, "unit": "µg/mL"}, {"measurement": "MIC", "setting": "[9]", "result": 0.03, "unit": "µg/mL"}, {"measurement": "MIC", "setting": "[10]", "result": 0.06, "unit": "µg/mL"}, {"measurement": "MIC", "setting": "[11]", "result": 0.03, "unit": "µg/mL"}, {"measurement": "MIC", "setting": "[12]", "result": 0.03, "unit": "µg/mL"}, {"measurement": "MIC", "setting": "[13]", "result": 0.06, "unit": "µg/mL"}, {"measurement": "MIC", "setting": "[14]", "result": 0.2, "unit": "µg/mL"}, {"measurement": "MIC", "setting": "[15]", "result": 0.03, "unit": "µg/mL"}, {"measurement": "MIC", "setting": "[16]", "result": 0.03, "unit": "µg/mL"}, {"measurement": "MIC", "setting": "[17]", "result": 0.03, "unit": "µg/mL"}, {"measurement": "MIC", "setting": "[18]", "result": 0.03, "unit": "µg/mL"}]}
{"smiles": "O=C(CCl)Sc1nnc(Cc2ccc(Cl)cc2Cl)o1", "values": [{"measurement": "MIC50", "setting": "[1]; [19]", "result": 9.67, "unit": "µM"}]}
{"smiles": "O=[N+]([O-])c1cccc(OCc2nnc(SCCCCl)o2)c1", "values": [{"measurement": "MIC50", "setting": "[1]; [19]", "result": 11.7, "unit": "µM"}, {"measurement": "CC50", "setting": "HepG2", "result": "> 50", "unit": "µM"}, {"measurement": "CC50", "setting": "BHK-21", "result": "> 50", "unit": "µM"}]}
{"smiles": "CCCSc1nnc(Cc2ccc(Cl)cc2Cl)o1", "values": [{"measurement": "MBC90", "setting": "[1]", "result": 5, "unit": "µM"}, {"measurement": "MIC50", "setting": "[1]; [19]", "result": 1.19, "unit": "µM"}, {"measurement": "CC50", "setting": "HepG2", "result": "> 50", "unit": "µM"}, {"measurement": "CC50", "setting": "BHK-21", "result": "> 50", "unit": "µM"}]}
{"smiles": "O=C(CCl)Sc1nnc(COc2cccc([N+](=O)[O-])c2)o1", "values": [{"measurement": "MIC50", "setting": "[1]; [19]", "result": "> 20", "unit": "µM"}]}
{"smiles": "ClCCCSc1nnc(COc2ccc(Cl)cc2Cl)o1", "values": [{"measurement": "MBC90", "setting": "[1]", "result": 2.5, "unit": "µM"}, {"measurement": "MIC50", "setting": "[1]; [19]", "result": 0.65, "unit": "µM"}, {"measurement": "CC50", "setting": "HepG2", "result": "> 50", "unit": "µM"}, {"measurement": "CC50", "setting": "BHK-21", "result": "> 50", "unit": "µM"}]}
{"smiles": "O=C(CCl)Sc1nnc(COc2ccc(Cl)cc2Cl)o1", "values": [{"measurement": "MIC50", "setting": "[1]; [19]", "result": "> 20", "unit": "µM"}]}
{"smiles": "CCCSc1nnc(COc2cccc([N+](=O)[O-])c2)o1", "values": [{"measurement": "MIC50", "setting": "[1]; [19]", "result": 8.52, "unit": "µM"}, {"measurement": "CC50", "setting": "HepG2", "result": "> 50", "unit": "µM"}, {"measurement": "CC50", "setting": "BHK-21", "result": "> 50", "unit": "µM"}]}
{"smiles": "CCCSc1nnc(Cc2cccc([N+](=O)[O-])c2)o1", "values": [{"measurement": "MIC50", "setting": "[1]; [19]", "result": 6.81, "unit": "µM"}, {"measurement": "CC50", "setting": "HepG2", "result": "> 50", "unit": "µM"}, {"measurement": "CC50", "setting": "BHK-21", "result": "> 50", "unit": "µM"}]}
{"smiles": "O=C(CCl)Sc1nnc(Cc2cccc([N+](=O)[O-])c2)o1", "values": [{"measurement": "MIC50", "setting": "[1]; [19]", "result": "> 20", "unit": "µM"}]}
